# Experimental data pooled from the literature.
# Compare with care: the assays were run in different laboratories.
# Target: Serine/threonine-protein kinase SIK2 (SIK2, Homo sapiens, UniProt Q9H0K1)
Structure (SMILES),effect on,method,concentration,remaining binding
O=C(c1ccc(Nc2ncc(Cl)c(-c3cc4ccccc4s3)n2)cc1)N1CCC(N2CCCC2)CC1,binding,competition with immobilised ligand,1 µM,27%
CN(C)c1nccc(-c2cnn3ncccc23)n1,binding,,1 µM,100%
COCCOc1nc(-c2ccc(Cl)nc2)nc2c1CN(C(=O)c1ncn3ccccc13)CC2,cell-free assay,competition with immobilised ligand,0.1 µM,100%
COc1cnc(Nc2cccc(S(N)(=O)=O)c2)nc1N1CCN(c2ccccc2)C(=O)C1,binding,competition with immobilised ligand,1 µM,92%
COc1ncc2cc3ccccc3nc2c1C#N,cell-free assay,competition with immobilised ligand,5 µM,94%
COc1ccc2c(c1)O[C@@H](c1ccc(OC)c(OC)c1)C[C@H]2NC(=O)C1(c2ccc3c(c2)OC(F)(F)O3)CC1,cell-free assay,competition with immobilised ligand,1 µM,95%
FC(F)(F)Oc1cccc(-c2cnc3ccc(-c4ccncc4)nn23)c1,binding,competition with immobilised ligand,5 µM,52%
COc1ccnn2ncc(-c3ccnc(N(C)C)n3)c12,binding,,1 µM,92%
O=S(=O)(NC1CCC(c2cc(F)ccc2F)(S(=O)(=O)c2ccc(Cl)cc2)CC1)C(F)(F)F (stereo not shown),cell-free assay,competition with immobilised ligand,1 µM,100%
C[C@@H](c1ccc(-n2cnc3c(N)ncnc32)cc1)N1CCc2nn(C)c(Cc3ccccc3)c2C1=O,binding,competition with immobilised ligand,0.1 µM,73%
CN1CCN(c2cnc3c(C4CCN(C(=O)c5ccc(OC(F)(F)F)cc5N)CC4)ncnc3c2)CC1,cell-free assay,competition with immobilised ligand,1 µM,100%
CN(C)c1nccc(-c2cnc3ncccn23)n1,binding,,1 µM,100%
Cc1cnc(Nc2ccc(C(=O)N3CCC(N4CCCC4)CC3)cc2)nc1-c1cc2ccccc2s1,binding,competition with immobilised ligand,1 µM,16%
CCC(=N\O)/C(C)=C/c1ccc(F)cc1,cell-free assay,competition with immobilised ligand,1 µM,100%
CN(c1nccc(-c2cnn3ncccc23)n1)C1CC1,binding,,1 µM,100%
O=C(NCC1CCOCC1)c1n[nH]cc1NC(=O)c1c(F)cccc1F,binding,competition with immobilised ligand,1 µM,83%
CN(C)c1ncc(F)c(-c2cnn3ncccc23)n1,binding,,1 µM,100%
O=C(NCCCN1CCOCC1)c1ccc(Nc2ncc(Cl)c(-c3ccc(Cl)s3)n2)cc1,binding,competition with immobilised ligand,1 µM,37%
c1cnn2ncc(-c3ccnc(N4CCC45COC5)n3)c2c1,binding,,1 µM,96%
COc1cc(-c2cn(C3CCc4c(F)cccc4N(CC(F)(F)F)C3=O)nn2)ccc1-n1cnc(C)c1 (stereo not shown),cell-free assay,competition with immobilised ligand,1 µM,100%
N[C@@H]1CCN(c2nccc(-c3cnn4ncccc34)n2)C1,binding,,1 µM,100%
CNC(=O)c1ccc(Nc2ncc(C(F)(F)F)c(NCc3nccnc3N(C)S(C)(=O)=O)n2)cc1,cell-free assay,competition with immobilised ligand,0.1 µM,100%
